# Assay results gathered from unrelated publications.
# Protocols differ between the studies behind these lines.
# Cell line: OVCAR-8
# Effect on: cell growth or viability
Structure (SMILES),assay,setting,measurement,result
COc1ccc(C(=O)/C=C/c2cccc(Cl)c2)cc1S(N)(=O)=O,SRB,48 h,GI50,2800 nM
COc1cccc(Oc2ccccc2NC(=O)CNC(=O)c2cccc3ccccc23)c1,SRB,48 h,GI50,692 nM
S=C([S][Au-][P+](CCCCCC[P+]([Au-][S]C(=S)n1cccn1)(c1ccccc1)c1ccccc1)(c1ccccc1)c1ccccc1)n1cccn1,,,GI50,696 nM
O=C1Nc2ccccc2C1=NNc1nnc2n1N=C(c1ccccc1)CS2,SRB,10 µM,inhibition,41%
COc1ccc(-c2ccc(-c3ccc(C(=N)N)nc3)s2)cc1Cl,SRB,,GI50,2600 nM
Cc1cc(C)n(C(=S)[S][Au][PH](CCCCCC[PH]([Au][S]C(=S)n2nc(C)cc2C)(c2ccccc2)c2ccccc2)(c2ccccc2)c2ccccc2)n1,,,GI50,597 nM
COc1cc(-c2ccc(-c3ccc(C(=N)N)nc3)s2)cc(OC)c1OC,SRB,,GI50,2300 nM
COc1ccc(C(=O)/C=C/c2cccc(Cl)c2Cl)cc1S(N)(=O)=O,SRB,10 µM,inhibition,164%
